The text below walks through data of ChEMBL document CHEMBL1136798, “Synthesis and pharmacological characterization of a series of geometrically constrained 5-HT(2A/2C) receptor ligands” (J Med Chem, 2003).

The target in assay [1] is T1, 5-hydroxytryptamine receptor 1A (Homo sapiens, UniProt P08908).
T1 sequence (P08908 whole entry): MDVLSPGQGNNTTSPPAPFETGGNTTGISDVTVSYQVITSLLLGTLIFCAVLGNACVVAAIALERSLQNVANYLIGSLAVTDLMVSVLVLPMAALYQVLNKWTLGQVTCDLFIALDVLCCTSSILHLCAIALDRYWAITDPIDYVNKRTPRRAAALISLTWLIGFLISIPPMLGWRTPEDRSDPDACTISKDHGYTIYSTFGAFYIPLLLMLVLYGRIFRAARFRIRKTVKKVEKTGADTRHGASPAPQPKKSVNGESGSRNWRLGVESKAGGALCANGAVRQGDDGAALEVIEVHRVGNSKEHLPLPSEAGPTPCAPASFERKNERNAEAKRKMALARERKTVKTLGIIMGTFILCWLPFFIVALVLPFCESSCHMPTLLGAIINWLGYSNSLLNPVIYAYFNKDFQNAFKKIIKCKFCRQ
Kind of assay: Tested in vitro for its ability to bind to 5-hydroxytryptamine 1A receptor using [3H]8-OH-DPAT as radioligand. In a few lines:
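Human 5-HT1A receptor stably expressed in cells, used as harvested pellets. Competition used 2.0 nM [3H]-8-OH-DPAT in Tris/EDTA/MgCl2 buffer at pH 7.4, for 60 min at 25 °C. Nonspecific binding was defined with 10 µM 5-HT. Bound label was collected by filtration and counted by scintillation.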

Assay [2] has as its target T2, 5-hydroxytryptamine receptor 2C (Rattus norvegicus, UniProt P08909).
T2 sequence (P08909 whole entry): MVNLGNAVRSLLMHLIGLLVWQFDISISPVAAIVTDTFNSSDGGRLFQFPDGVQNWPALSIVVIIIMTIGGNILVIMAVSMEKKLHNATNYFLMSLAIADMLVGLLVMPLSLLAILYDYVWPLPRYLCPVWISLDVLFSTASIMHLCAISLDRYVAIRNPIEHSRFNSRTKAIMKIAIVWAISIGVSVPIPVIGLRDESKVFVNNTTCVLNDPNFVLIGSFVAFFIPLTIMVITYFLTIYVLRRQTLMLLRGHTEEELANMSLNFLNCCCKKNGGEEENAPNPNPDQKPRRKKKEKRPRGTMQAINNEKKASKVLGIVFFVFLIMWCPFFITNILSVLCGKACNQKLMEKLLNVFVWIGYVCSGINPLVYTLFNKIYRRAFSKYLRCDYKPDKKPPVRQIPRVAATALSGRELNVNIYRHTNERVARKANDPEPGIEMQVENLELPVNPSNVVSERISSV
Put plainly: In vitro binding to 5-hydroxytryptamine 2C receptor using [125 I]-DOI. The method in brief: (§1)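 Stably transfected cells expressing the rat 5-HT2A or rat 5-HT2C receptor were harvested as frozen pellets. Nonspecific binding was set with 10 µM cinanserin (5-HT2A) or 10 µM mianserin (5-HT2C). Bound label was collected on PEI-soaked GF/B filters and counted by scintillation.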

Assay [3] is filed under the species Rattus norvegicus. Put plainly: Maximum 5-HT stimulation was determined […]. Format: functional. The method in brief: (§2)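 Rat 5-HT2A-expressing cells at 70% confluency were labelled for 18-20 h with 1.0 µCi/mL [3H]-myo-inositol. They were pretreated for 15 min with 10 µM pargyline/10 mM LiCl, then exposed to drug for 30 min at 37 °C. Formic acid stopped the reaction. [3H]inositol phosphates were separated on Dowex-1 columns. Efficacy is expressed relative to serotonin.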

Assay [4] concerns the target T3, 5-hydroxytryptamine receptor 2A (Rattus norvegicus, UniProt P14842). Kind of assay: (§3) Tested for its ability to activate phospholipase C by quantification of IP3 at cloned rat 5-hydroxytryptamine 2A receptor. In a few lines: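 They were pretreated for 15 min with 10 µM pargyline/10 mM LiCl, then exposed to drug for 30 min at 37 °C. Formic acid stopped the reaction. [3H]inositol phosphates were separated on Dowex-1 columns. Efficacy is expressed relative to serotonin.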

In assay [5] the target is T3, 5-hydroxytryptamine receptor 2A. Put plainly: In vitro binding to 5-hydroxytryptamine 2A receptor using [125 I]-DOI. In a few lines:
as §1

The species named for assay [6] is Rattus norvegicus. Kind of assay: Maximum 5-HT stimulation was determined at 10 uM […]. Format: functional.
Assay [7] deals with Rattus norvegicus. Put plainly: Compound was tested for effective dose in DOI trained rats; Partial substitution at 1-6 uM/Kg (0.36-[…]). It counts as functional, organism-based.
For assay [8], the system named is Rattus norvegicus. Put plainly: Compound was tested for effective dose in LSD trained rats; Partial substitution at 1-6 uM/Kg (0.36-[…]). It counts as functional, organism-based.
Assay [9] deals with T3, 5-hydroxytryptamine receptor 2A. Put plainly: Tested for its ability to activate phospholipase c by quantification of IP3 at cloned rat 5-hydroxytryptamine 2A receptor. In a few lines: as §2
Assay [10] shares this target. Put plainly: Tested in vitro for its ability to bind to 5-hydroxytryptamine 2A receptor using [125 I]-DOI as radioligand. The method in brief: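 Stably transfected cells expressing the rat 5-HT2A or rat 5-HT2C receptor were harvested as frozen pellets. Competition used 0.20 nM [125I]-DOI in 50 mM Tris, 0.1 mM EDTA, 10 mM MgCl2, pH 7.4, for 60 min at 25 °C. Nonspecific binding was set with 10 µM cinanserin (5-HT2A) or 10 µM mianserin (5-HT2C). Bound label was collected on PEI-soaked GF/B filters and counted by scintillation.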

Assay [11] shares this target. The assay is described as §3. The method in brief:
as §2
This is another data set of the same source.

The species entered for assay [12] is Rattus norvegicus. Put plainly: Compound was tested for effective dose in LSD trained rats. It counts as functional.
The species entered for assay [13] is Rattus norvegicus. Put plainly: Compound was tested for effective dose in DOI trained rats. Format: functional.

Structures are written as SMILES. pEC50, pKi: −log10 of the molar value. Active and inactive are the calls of the source. Where only a bound is given, the exact number is not on record here.

T3 sequence (P14842 whole entry): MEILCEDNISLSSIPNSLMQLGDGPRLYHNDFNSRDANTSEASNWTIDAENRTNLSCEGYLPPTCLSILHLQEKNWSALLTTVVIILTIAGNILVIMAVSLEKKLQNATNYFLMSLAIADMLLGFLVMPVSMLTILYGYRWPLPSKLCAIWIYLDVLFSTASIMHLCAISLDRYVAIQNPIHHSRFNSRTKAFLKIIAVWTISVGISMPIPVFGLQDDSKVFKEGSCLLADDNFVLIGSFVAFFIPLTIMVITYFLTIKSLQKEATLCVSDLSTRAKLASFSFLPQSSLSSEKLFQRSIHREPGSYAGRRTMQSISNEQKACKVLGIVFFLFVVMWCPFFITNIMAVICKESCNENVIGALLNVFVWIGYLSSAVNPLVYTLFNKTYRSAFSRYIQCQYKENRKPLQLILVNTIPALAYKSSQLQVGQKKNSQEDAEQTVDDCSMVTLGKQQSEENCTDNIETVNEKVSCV

For orientation: pKi means −log10 of the Ki, conventionally taken in molar units. A lower pKi goes with a large Ki. As usually defined, the pEC50 is −log10 of the EC50, conventionally taken in molar units. Lower therefore signals a high EC50. As for `COc1cc(Br)c2c3c1[C@H](CN)CC[C@@H]3CO2`, the pKi in assay [1] was 6.28; in assay [2], 8.55; in assay [5], 8.06. The Max in the assay filed under Rattus norvegicus [3] worked out at 49%. This compound gave a pEC50 in assay [4] of 5.96.

Take `COc1cc(Br)c2c3c1C[C@H](N)C[C@@H]3CO2` (relative stereo): the pKi in [1] was 6.02; in assay [2] it was 8.40; in assay [5], 7.80. Moreover, the Max in the assay listed under Rattus norvegicus [3] was 63%. For the same compound, the pEC50 in assay [4] is 5.68.

In turn, `COc1ccc2occ3c2c1[C@H](CN)CC3` displayed a Max in the assay filed under Rattus norvegicus [6] of 10%. Besides, the pKi in assay [1] was 6.07; in assay [2], 7.96; in [5], 6.70. Also, the negative logarithm of the EC50 (pEC50) in assay [4] is less than 5.00.

For `COc1cc(Br)c2occ3c2c1[C@H](CN)CC3`, the PS entry with Rattus norvegicus [7] and with Rattus norvegicus [8] was “Partially active” each time. For the same compound, the pKi was 6.98 in assay [1], 8.96 in assay [2] and 8.59 in assay [5]. In addition, in the assay listed under Rattus norvegicus [3], the Max came out at 33%. The pEC50 in assay [4] is 6.92.

On to `COc1cc(CCN)cc(OC)c1OC` [MESCALINE], for which the Max in the assay listed under Rattus norvegicus [3] came to 92%. Moreover, in [9], the pEC50 was 5.59.

In turn, `CN(C)CCc1c[nH]c2cccc(O)c12` [PSILOCIN] displayed a Max in the assay filed under Rattus norvegicus [3] of 46%. In assay [4], this compound showed a pEC50 of 5.64. In [5], this compound showed a pKi of 7.60.

`CCN(CC)C(=O)[C@@H]1C=C2c3cccc4[nH]cc(c34)C[C@H]2N(C)C1` [LYSERGIDE] showed a Max in the assay filed under Rattus norvegicus [3] of 22%.

As to `COc1cc(Br)c2c3c1[C@H](CN)CC[C@H]3CO2`, the results for the pKi in [10], in assay [1] and in assay [2] were 8.03, 6.26 and 8.31, respectively. Also, in the assay filed under Rattus norvegicus [3], the Max was found to be 37%. Further, the negative-log EC50 (pEC50) in assay [11] is 6.47.

Regarding `COc1ccc2c3c1[C@H](CN)CC[C@H]3CO2`, the pKi in assay [1] was 6.00; in [2], 7.47; in assay [5] it was 6.51.

For the compound `COc1ccc2c3c1[C@H](CN)CC[C@@H]3CO2`, the pKi is 5.52 in assay [1], 7.23 in assay [2] and 6.15 in [5].

A word on the ED50: it is the dose at which the effect has come halfway, by size or by number of responders. A low value points to greater potency. `COc1cc(CC(C)N)c(OC)cc1Br` (configuration not stated) [BROLAMFETAMINE] displayed a Max in the assay listed under Rattus norvegicus [3] of 79%. Further, the values for the ED50 in the assay filed under Rattus norvegicus [12] and in the assay filed under Rattus norvegicus [13] were 1.06 µmol/kg and 0.091 µmol/kg, respectively.
